Test results taken from ChEMBL document CHEMBL4152203, “Antiproliferative hydrogen sulfide releasing evodiamine derivatives and their apoptosis inducing properties” (Eur J Med Chem, 2018).
The source made the active and inactive calls. No cut-off for these calls is given here.

Assays:
PBMC = assay: Antiproliferative activity against human PBMC cells after 72 hrs by MTT assay; assay type: cell-based
In short: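 Cells seeded and pre-incubated 24 h at 37 °C, 5% CO2, then exposed to compounds for 72 h. MTT (5 mg/mL stock) added for 4 h, formazan dissolved in DMSO for 10 min at room temperature, absorbance read at 570 nm. 0.1% DMSO as negative and 5-FU as positive reference. IC50 derived from inhibition ratios; mean ± SD of three independent experiments.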

HL-60 [1] = assay: Cell cycle arrest in human HL60 cells assessed as accumulation at G2/M phase at 0.6 uM after 48 hrs by propidium iodide/RNase A staining-based flow cytometric analysis (reference value: 10.19%); assay type: functional
HL-60 [2] = assay: Induction of apoptosis in human HL60 cells assessed as early apoptotic cells at 0.3 uM after 48 hrs by Annexin V-FITC/propidium iodide staining-based flow cytometric analysis (reference value: 1.11%); assay type: functional
HL-60 [3] = assay: Induction of apoptosis in human HL60 cells assessed as necrotic cells at 0.3 uM after 48 hrs by Annexin V-FITC/propidium iodide staining-based flow cytometric analysis (reference value: 0.02%); assay type: functional
HL-60 [4] = assay: Induction of apoptosis in human HL60 cells assessed as early apoptotic cells at 0.6 uM after 48 hrs by Annexin V-FITC/propidium iodide staining-based flow cytometric analysis (reference value: 2.31%); assay type: functional
HL-60 [5] = assay: Induction of apoptosis in human HL60 cells assessed as early apoptotic cells at 0.6 uM after 48 hrs by Annexin V-FITC/propidium iodide staining-based flow cytometric analysis (reference value: 1.11%); assay type: functional
HL-60 [6] = assay: Induction of mitochondrial membrane potential loss in human HL60 cells assessed as cell population with mitochondrial membrane potential collapse at 0.3 uM after 48 hrs by JC1 staining-based flow cytometry analysis (reference value: 7.65%); assay type: functional
HL-60 [7] = assay: Induction of apoptosis in human HL60 cells assessed as morphological changes by measuring chromatin condensation at 0.3 to 1.2 uM after 48 hrs by Hoechst 33258 staining-based fluorescence microscopic analysis; assay type: functional, cell-based
In short: (§1)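 HL-60 pre-incubated 24 h, then treated 48 h with 0, 0.3, 0.6 or 1.2 μM compound or vehicle. Cells were harvested, washed twice in PBS, stained with Hoechst 33258 (2 mg/mL in PBS) for 15 min at room temperature in darkness, washed, mounted and examined by fluorescence microscopy with a DAPI filter.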

HL-60 [8] = assay: Induction of apoptosis in human HL60 cells assessed as morphological changes by measuring nuclear fragmentation at 0.3 to 1.2 uM after 48 hrs by Hoechst 33258 staining-based fluorescence microscopic analysis; assay type: functional, cell-based; in short: as §1
HL-60 [9] = assay: Induction of apoptosis in human HL60 cells assessed as upregulation of caspase9 level at 0.3 to 1.2 uM after 48 hrs by Western blot analysis; assay type: functional, cell-based
In short: (§2)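 HL-60 treated in triplicate with 0.3, 0.6 or 1.2 μM compound; exposure is 72 h in the methods and 48 h in the legend. Lysates were run on 10% SDS-PAGE, transferred to nitrocellulose, blocked in 5% milk, and probed overnight at 4 °C with monoclonal antibodies (Bcl-2, Bax, cytochrome c, caspase-9/-3, p53, cyclin B1, cdc2). ECL detection; densitometry relative to GAPDH.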

HL-60 [10] = assay: Induction of apoptosis in human HL60 cells assessed as decrease in cyclin B1 protein expression level at 0.3 to 1.2 uM after 48 hrs by Western blot analysis; assay type: functional, cell-based; in short: as §2
HL-60 [11] = assay: Induction of mitochondrial membrane potential loss in human HL60 cells assessed as cell population with mitochondrial membrane potential collapse at 1.2 uM after 48 hrs by JC1 staining-based flow cytometry analysis (reference value: 7.65%); assay type: functional
HL-60 [12] = assay: Induction of mitochondrial membrane potential loss in human HL60 cells assessed as cell population with intact mitochondrial membrane potential at 1.2 uM after 48 hrs by JC1 staining-based flow cytometry analysis (reference value: 92.35%); assay type: functional

With CN1c2ccccc2C(=O)N2CCc3c(n(CCCCC(=O)OCCCCOc4ccc(-c5cc(=S)ss5)cc4)c4ccccc34)C21 (stereo not drawn) the IC50 (PBMC) was > 100 µM, the Activity (HL-60 [1]) was 16.63% and the Activity (HL-60 [2]) was 4.53%. It also gave an Activity (HL-60 [3]) of 0.06%, an Activity (HL-60 [4]) of 19.5% and an Activity (HL-60 [5]) of 15.56%. The Activity (HL-60 [6]) was 13.33%, the Activity (HL-60 [7]) was “Active” and the Activity (HL-60 [8]) was “Active”. The Activity (HL-60 [9]) was “Active”, the Activity (HL-60 [10]) was “Active” and the Activity (HL-60 [11]) was 35.01%. The Activity (HL-60 [12]) was 64.99%.
